Results: ChEMBL document CHEMBL5038582, “Adamantyl Isothiocyanates as Mutant p53 Rescuing Agents and Their Structure-Activity Relationships” (J Med Chem, 2021)
Activity calls are given as the source filed them. No cut-off for these calls is given here.

Tests used:
CCD-841CoN = assay: Cytotoxicity against human CCD841 cells harboring wild type p53 assessed as inhibition of cell growth at 10 to 50 uM incubated for 24 to 72 hrs by WST-1 assay; type: functional, cell-based; conditions: dose 10-50 µM, time 24-72 hrs
MCF7 [1] = assay: Induction of apoptosis in human MCF7 cells expressing wild type p53 assessed as increase in cleaved PARP1 level at 6 to 12 uM measured after 24 hrs by western blotting analysis; type: functional, cell-based; conditions: dose 6-12 µM
Procedure, shortened: (§1)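 Cells treated with DMSO or compound at 6 or 12 µM for 24 h, then lysed in Tris-Cl pH 8.0/NaCl/glycerol/NP-40/EDTA buffer with protease inhibitors. 100 µg lysate resolved on 4-12% SDS-PAGE and blotted to PVDF. Probed with anti-PARP or anti-caspase 3, then HRP secondary and ECL. GAPDH reprobe as control.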

MDA-MB-468 [2] = assay: Effect on p53 R273H mutant mRNA expression in human MDA-MB-468 cells at 6 uM measured after 4 hrs by qRT-PCR analysis; type: functional, cell-based
Procedure, shortened: (§2)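 Cells treated with DMSO or 6 µM test compound for 4 h. RNA extracted, cDNA synthesised, transcript measured by TaqMan qRT-PCR and normalised to GAPDH. Averages from triplicates of repeated experiments, with standard deviation.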

MCF7 [3] = assay: Upregulation of p53 expression in human MCF7 cells at 6 to 12 uM measured after 24 hrs by immunoblot analysis; type: functional, cell-based; conditions: dose 6-12 µM
Procedure, shortened: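 Cells treated with DMSO or compound at 6 or 12 µM for 24 h and lysed. 50 µg MCF-7 lysate resolved by SDS-PAGE and probed with p53 DO-1 antibody. Reprobed with anti-GAPDH as loading control. Run in triplicate.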

[4] = target: Cellular tumor antigen p53 (Homo sapiens) (UniProt P04637); assay: Activation of p53 in human MCF7 cells assessed as increase in NOXA mRNA expression at 6 uM incubated for 4 hrs by qRT-PCR analysis; type: cell-based; conditions: filed as activator; procedure, shortened: as §2
MCF7 [5] = assay: Induction of apoptosis in human MCF-7 cells expressing wild type p53 assessed increase in number of Annexin-V stained cells at 6 to 12 uM incubated for 24 hrs by AnnexinV-FITC and PI staining based flow cytometry; type: functional, cell-based; conditions: dose 6-12 µM
Procedure, shortened: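 24 h treatment, DMSO control. Cells scraped, washed in PBS, then given fluorochrome-conjugated Annexin V for 15 min at RT in the dark, followed by PI (0.1 µg/ml) in binding buffer. Read by flow cytometry on LSRFortessa. Annexin V-positive cells expressed relative to the DMSO control.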

[6] = test system: Cellular tumor antigen p53 (Homo sapiens), P04637 [R273H]; assay: Reactivation of transactivation function to p53 R273H mutant in human MDA-MB-468 cells assessed as increase in NOXA mRNA expression at 6 uM incubated for 4 hrs by qRT-PCR analysis; type: cell-based; conditions: filed as activator; procedure, shortened: as §2
MDA-MB-231 [7] = assay: Induction of apoptosis in human MDA-MB-231 cells expressing p53 R280K mutant assessed as increase in level of cleaved PARP1 level at 6 to 12 uM measured after 24 hrs by western blotting analysis; type: functional, cell-based; conditions: dose 6-12 µM; procedure, shortened: as §1
MDA-MB-231 [8] = assay: Antiproliferative activity against human MDA-MB-231 cells expressing p53 R280K mutant assessed as inhibition of cell growth incubated for 24 hrs by WST-1 assay; type: functional, cell-based; conditions: MDA-MB-231, 24 h
Procedure, shortened: (§3)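 WST-1 proliferation assay. Compound diluted in DMSO and added to cells at 1% DMSO final. 4,000 cells/well in duplicate; DMSO-only wells as control, cell-free medium wells for background.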

[9] = test system: Cellular tumor antigen p53 (Homo sapiens), P04637 [R280K]; assay: Reactivation of transactivation function to p53 R280K mutant in human MDA-MB-231 cells assessed as increase in NOXA mRNA expression at 6 uM incubated for 4 hrs by qRT-PCR analysis; type: cell-based; conditions: filed as activator; procedure, shortened: as §2
MDA-MB-468 [10] = assay: Antiproliferative activity against human MDA-MB-468 cells expressing p53 R273H mutant assessed as inhibition of cell growth incubated for 24 to 72 hrs by WST-1 assay; type: functional, cell-based; procedure, shortened: as §3
[11] = test system: Cellular tumor antigen p53 (Homo sapiens), P04637 [R280K]; assay: Reactivation of transactivation function to p53 R280K mutant in human MDA-MB-231 cells assessed as increase in p21 mRNA expression at 6 uM incubated for 4 hrs by qRT-PCR analysis; type: cell-based; conditions: filed as activator; procedure, shortened: as §2
MDA-MB-468 [12] = assay: Induction of apoptosis in human MDA-MB-468 cells expressing p53 R273H mutant assessed as decrease in level of uncleaved caspase 3 level at 6 to 12 uM measured after 24 hrs by western blotting analysis; type: functional, cell-based; conditions: dose 6-12 µM; procedure, shortened: as §1
MCF7 [13] = assay: Upregulation of p53 mRNA expression in human MCF7 cells at 6 uM measured after 4 hrs by qRT-PCR analysis; type: functional, cell-based; procedure, shortened: as §2
MDA-MB-231 [14] = assay: Induction of apoptosis in human MDA-MB-231 cells expressing p53 R280K mutant assessed as decrease in level of uncleaved PARP1 level at 6 to 12 uM measured after 24 hrs by western blotting analysis; type: functional, cell-based; conditions: dose 6-12 µM; procedure, shortened: as §1
MCF7 [15] = assay: Inhibition of colony formation in human MCF7 cells expressing wild type p53 assessed as decrease in number of colonies at 1.5 to 24 uM incubated for 24 hrs followed by incubation in fresh medium for 10 days by methylene blue staining based analysis; type: functional, cell-based; conditions: dose 1.5-24 µM
Procedure, shortened: (§4)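 500 cells/well seeded 24 h before treatment. Cells exposed to compound or DMSO control for 24 h at 37 °C, then grown 10 days at 37 °C in RPMI with 10% FBS. Colonies fixed in methanol, stained with methylene blue and counted. Survival expressed as percent of DMSO control.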

MDA-MB-231 [16] = assay: Induction of apoptosis in human MDA-MB-231 cells expressing p53 R280K mutant assessed as decrease in level of uncleaved caspase 3 level at 6 to 12 uM measured after 24 hrs by western blotting analysis; type: functional, cell-based; conditions: dose 6-12 µM; procedure, shortened: as §1
MDA-MB-468 [17] = assay: Induction of apoptosis in human MDA-MB-468 cells expressing p53 R273H mutant assessed as decrease in level of uncleaved PARP1 level at 6 to 12 uM measured after 24 hrs by western blotting analysis; type: functional, cell-based; conditions: dose 6-12 µM; procedure, shortened: as §1
MDA-MB-231 [18] = assay: Effect on p53 R280K mutant mRNA expression in human MDA-MB-231 cells at 6 uM measured after 4 hrs by qRT-PCR analysis; type: functional, cell-based; procedure, shortened: as §2
MDA-MB-231 [19] = assay: Antiproliferative activity against human MDA-MB-231 cells expressing p53 R280K mutant assessed as inhibition of cell growth incubated for 72 hrs by WST-1 assay; type: functional, cell-based; conditions: MDA-MB-231, 72 h; procedure, shortened: as §3
[20] = target: Cellular tumor antigen p53 (Homo sapiens) (UniProt P04637); assay: Activation of p53 in human MCF7 cells assessed as increase in MDM2 mRNA expression at 6 uM incubated for 4 hrs by qRT-PCR analysis; type: cell-based; conditions: filed as activator; procedure, shortened: as §2
[21] = target: Cellular tumor antigen p53 (Homo sapiens) (UniProt P04637); assay: Activation of p53 in human MCF7 cells assessed as increase in p21 mRNA expression at 6 uM incubated for 4 hrs by qRT-PCR analysis; type: cell-based; conditions: filed as activator; procedure, shortened: as §2
MCF7 [22] = assay: Induction of apoptosis in human MCF7 cells expressing wild type p53 assessed as decrease in level of uncleaved PARP1 level at 6 to 12 uM measured after 24 hrs by western blotting analysis; type: functional, cell-based; conditions: dose 6-12 µM; procedure, shortened: as §1
MDA-MB-231 [23] = assay: Inhibition of colony formation in human MDA-MB-231 expressing p53 R280K mutant assessed as decrease in number of colonies at 1.5 to 24 uM incubated for 24 hrs followed by incubation in fresh medium for 10 days by methylene blue staining based analysis; type: functional, cell-based; conditions: dose 1.5-24 µM; procedure, shortened: as §4

[Se]=C=NCCC12CC3CC(CC(C3)C1)C2
Activity (CCD-841CoN): inactive
Activity (MCF7 [1]): inactive
Activity (MDA-MB-468 [2]): inactive
Activity (MCF7 [3]): Active
Activity [4]: Active
Activity (MCF7 [5]): inactive
Activity [6]: Active
Activity (MDA-MB-231 [7]): Active
IC50 (MDA-MB-231 [8]): 6 µM
Activity [9]: Active
IC50 (MDA-MB-468 [10]): 6 µM
Activity [11]: Active
Activity (MDA-MB-468 [12]): Active
Activity (MCF7 [13]): Active
Activity (MDA-MB-231 [14]): Active
inhibition (MCF7 [15]): Active
Activity (MDA-MB-231 [16]): Active
Activity (MDA-MB-468 [17]): Active
Activity (MDA-MB-231 [18]): inactive
IC50 (MDA-MB-231 [19]): 6 µM
Activity [20]: Active
Activity [21]: Active
Activity (MCF7 [22]): inactive
inhibition (MDA-MB-231 [23]): Active

S=C=NCCCC12CC3CC(CC(C3)C1)C2
Activity (CCD-841CoN): inactive
Activity (MCF7 [1]): inactive
Activity (MDA-MB-468 [2]): inactive
Activity (MCF7 [3]): inactive
Activity [4]: Active
Activity (MCF7 [5]): inactive
Activity [6]: Active
Activity (MDA-MB-231 [7]): Active
IC50 (MDA-MB-231 [8]): 12 µM
Activity [9]: Active
IC50 (MDA-MB-468 [10]): 12 µM
Activity [11]: Active
Activity (MDA-MB-468 [12]): Active
Activity (MCF7 [13]): Active
Activity (MDA-MB-231 [14]): Active
inhibition (MCF7 [15]): Active
Activity (MDA-MB-231 [16]): Active
Activity (MDA-MB-468 [17]): Active
Activity (MDA-MB-231 [18]): inactive
IC50 (MDA-MB-231 [19]): 12 µM
Activity [20]: Active
Activity [21]: Active
Activity (MCF7 [22]): inactive
inhibition (MDA-MB-231 [23]): Active
